Test results published in ChEMBL document CHEMBL4513216, “Probing the Open Global Health Chemical Diversity Library for Multistage-Active Starting Points for Next-Generation Antimalarials” (ACS Infect Dis, 2020).

Assay: Toxicity liver stage against HepG2, at 10uM
Format: cell-based
Set-up: test concentration 10 uM, cell line HepG2-A16-CD81EGFP
Conditions: human, HepG2-A16-CD81EGFP cells; read-out: INHIBITION
Method in brief: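 Uninfected HepG2-A16-CD81EGFP cells, 3 × 10^3 per well, 1536-well, plated on prespotted compound at 10 μM final, parasite-free screening media added to match infected plates; puromycin 10 μM positive, DMSO 0.5% negative; run in parallel with 48 h PbLuc assay at 37 °C, 5% CO2; viability by CellTiter-Glo luminescence, normalized to controls.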

Compound	cytotoxicity at 10 µM
O=C(Nc1cccc(OCc2cccc(F)c2)c1)C1COCCO1 (configuration not stated)	8.06%
Cc1c(NC(=O)C(C)N(C)C)c(=O)n(-c2ccccc2)n1C (configuration not stated)	1.11%
CC(C)NC(=O)Nc1ccc2c(c1)ncn2CC(=O)NCCN(C)C	-8.15%
COc1cccc2c1ccn2CCNC(=O)C1CCC1	-3.54%
COCC(=O)Nc1ccc2c(c1)CN(C(=O)c1ccco1)CC2	7.58%
O=C(NCC1(O)CCCC1)c1ccc2nsnc2c1	-5.37%
Cn1cc(C(=O)OC2CN(c3nc4c(C(F)(F)F)cccc4s3)C2)nn1	-11.8%
CC(C)N(C)[C@@H]1CCN(Cc2ccoc2)[C@H]1Cc1ccccc1	-2.57%
CCC(=O)N1CCC2(CC1)CN(C(C)=O)c1ccc(C)cc12	8.82%
COc1nn(C)c2c1CCCN(S(=O)(=O)c1ccccc1F)C2	-109%
COCC1CN(C(=O)c2cccc(C)n2)Cc2ncnn2C1 (configuration not stated)	3.84%
O=C(O)c1ccc2c(c1)C1(CCCCC1)CN2C(=O)c1cccs1	3.01%
Cc1nnc(N2CCCC3(CN(Cc4nccn4C)CCO3)C2)o1 (configuration not stated)	-6.83%
COC(=O)c1ccc(C2CC(=O)Oc3cc(C)[nH]c(=O)c32)cc1 (configuration not stated)	-3.86%
CCC(=O)Nc1ccc2c(c1)CN(C(=O)c1ccco1)CC2	5.84%
O=S(=O)(Cc1ccccc1)NCC1CCN(c2cnccn2)CC1	14.4%
c1ccc(OCCNCc2cccs2)nc1	-3.26%
CCn1cc(CN(C)S(=O)(=O)c2ccc(NC(C)=O)cc2)cn1	9.22%
CNc1cccc(C2CN(C(=O)c3c[nH]cn3)CCO2)n1 (configuration not stated)	6%
COC(=O)[C@@H]1CN(C(=O)c2cscn2)C[C@H]1c1ccc(OC)cc1	-31.6%
O=C(C1CCCO1)N1CCC(O)(Cn2ccc3ccncc32)CC1 (configuration not stated)	-29.9%
Cc1ccc2nc(CN(Cc3ccc(C)o3)C(C)C)cc(=O)n2c1	5.6%
CC(C(=O)N(Cc1ccc(F)cc1)CC(F)(F)F)S(C)(=O)=O (configuration not stated)	14.7%

Compound	cytotoxicity at 10 µM
Cc1ccc(=O)n(Cc2nc(C(C)OCC(C)C)no2)n1 (configuration not stated)	-3.21%
CC(C)Oc1cccc(CC(=O)NC2CCN(CC(N)=O)CC2)c1	3.05%
Cc1ncc(CNC(=O)NCC(C)Oc2ccccc2F)s1 (configuration not stated)	-7.16%
CN(Cc1noc(C2CC2)n1)C1CCN(CCn2cccn2)C1 (configuration not stated)	-4.32%
O=C(NCCSC1CCCC1)c1cc(Cl)ccn1	-15.5%
COCCNc1ccc(CNCc2cnc3nc(C)cc(C)n23)cc1	-153%
CN(Cc1nc2ccccc2n1C)C(=O)CCc1cscn1	-159%
CSCCC(=O)N1CCN(CC(O)C(C)(C)C)CC1 (configuration not stated)	-2.06%
O=C(C1CCN(c2ncnc3cccc(F)c23)CC1)N1CCCC1	3.76%
O=C(NCC1(O)CCSC1)c1ccn(-c2ccccc2F)n1 (configuration not stated)	2.88%
Cc1ccc(C(=O)NCC(O)CN2CCCC2=O)c(C)c1 (configuration not stated)	-6.68%
O=C1CN(C(=O)c2cc3c(F)cc(Br)cc3[nH]2)CCN1	0.0723%
CC(C)N(CC(N)=O)CC(=O)NCCc1c(F)cccc1F	-4.97%
CCCN1CCCN(c2ccc(-n3ccc(C)n3)nn2)CC1	-1.2%
CN(C)c1ncc(NC(=O)N2CCC(CN3CCCC3)C2)cn1 (configuration not stated)	3.88%
c1ccc(CCN2CCCC(c3noc(C4CC4)n3)C2)cc1 (configuration not stated)	-3.62%
CC(C)N(CC(N)=O)C(=O)c1cnc(-c2ccc3c(c2)OCO3)s1	-5.92%
COc1ccccc1NCC(=O)NCc1cc[nH]n1	1.87%
COC(=O)c1ccc(N2CCC(N(C)c3ccccc3)CC2)nn1	-4.92%
CCOc1cccc(COC(=O)c2ccc(Cl)cn2)n1	-3.44%
N#Cc1cnc2ccccc2c1N1CCNCC1	-1.86%
CCC1CN(c2cnn(C)c(=O)c2Cl)CCO1 (configuration not stated)	-1.26%
COc1cccc(C(O)Cn2ncc3ncccc3c2=O)c1 (configuration not stated)	-2.45%

Compound	cytotoxicity at 10 µM
CCN(CC)c1ccc(NC(=O)NCC2CCOC2)cn1 (configuration not stated)	2.14%
CCN(C(=O)CN1CCCC1c1ccc(OC)cc1)c1ccccc1 (configuration not stated)	-2.25%
COc1ccc2c(c1)C(NCCc1ccccn1)CCCO2 (configuration not stated)	-6.03%
CCC(NC(=O)NCc1ccoc1C)c1c(C)nn(C)c1C (configuration not stated)	-1.44%
N#Cc1cc(S(N)(=O)=O)ccc1NC1CCc2c(F)cccc21 (configuration not stated)	-12.4%
CCC1CN(C(=O)COc2ccc(NC(C)=O)cc2)CCO1 (configuration not stated)	-9.4%
COc1ccc(Br)cc1CCC(=O)N1CCCC1	-4.2%
Cc1cc(-n2cncn2)ccc1C(=O)Nc1ccc(N2CCCC2)cn1	7.26%
O=C(NCc1nnc2n1CCCC2)N(Cc1ccccc1F)C1CC1	-9.29%
CCc1nnc(CNCC2CCCN2c2cccnn2)o1 (configuration not stated)	-10.7%
Cc1cnn(CC2CCCN2C(=O)CCCc2nc(C)no2)c1 (configuration not stated)	2.86%
COCCN1CCCC2(CCN(c3nccc4ccccc34)C2)C1=O (configuration not stated)	-0.212%
CCCn1ncc(C(=O)N2CCC(N3CCCCC3)CC2)c1C	-143%
Cc1nccc(-c2ccccc2)c1C(=O)N1CCC2(CCCO2)CC1	2.34%
COc1ccccc1CNC(=O)CN(C)C(C)c1nccs1 (configuration not stated)	1.81%
Cc1ccc(-c2noc([C@H](N)CC(C)C)n2)nn1	1.27%
CCc1cc(N2CCN(c3cnccn3)CC2)n2nc(C)c(C)c2n1	6.71%
COCC[C@]1(O)CCN(Cc2nc(C)c(C)s2)C[C@H]1C	2.14%
CCOc1ccc2[nH]c(=O)c(CN3CCCC(CO)(CO)C3)cc2c1	22.3%
O=C(CCc1ccncc1)N1CCc2c(ncnc2N2CCOCC2)C1	-11.5%
Cc1cc(C)c(C(=O)N(CCO)Cc2ccccc2F)c(=O)[nH]1	-0.626%
CCc1noc(C2CCCCN2C(=O)c2ccccc2)n1 (configuration not stated)	-2.38%
CN(C)C(=O)N1CCN(CCCOc2ccccc2)[C@H]2CS(=O)(=O)C[C@H]21	0.666%

Compound	cytotoxicity at 10 µM
Cc1nn(C)c(C)c1CN(Cc1cccn1-c1ccccn1)C(C)C	0.936%
CC[C@@]1(O)CCN(C(=O)CCc2cnn(C)c2)C[C@H]1O	-0.634%
O=C(c1cccnc1O)N1CCCC2(C=Cc3ccccc3O2)CC1 (configuration not stated)	9.02%
CCOC(=O)CC(C)NC(=O)c1cn(Cc2ccccc2F)nn1 (configuration not stated)	-4.75%
O=C1NCCN(Cc2cccnc2)C1CC(=O)N1CCc2n[nH]cc2C1 (configuration not stated)	-4.05%
N#Cc1cccc(CN2CCN(C(=O)C3CCC3)[C@@H]3CS(=O)(=O)C[C@@H]32)c1	-3.49%
COc1ccc(OCCN2CCOCS2(=O)=O)cc1	2.6%
CCn1ccnc1CNc1nccc(-c2c(C)nn(C)c2C)n1	-0.0793%
Cc1nn(C)cc1C(=O)N1CCCN(C2Cc3ccccc3C2)CC1	-3.16%
Cc1nc2c(C(=O)N[C@H]3C[C@H]4CN(C)CCN4C3)cccc2[nH]1	-7.98%
CN(CCCOc1ccccc1Cl)C(=O)CN1C(=O)CCNC1=O	-1.97%
COCC[C@]1(O)CCN(C(=O)c2cnn(C)c2)C[C@H]1C	2.59%
COc1ccc(C(=O)N2C[C@@H](C(=O)O)[C@H](c3cccc(F)c3)C2)c(O)c1	6.03%
CN(Cc1csc(-c2ccccc2)n1)C(=O)CCNS(C)(=O)=O	0.571%
CC(C)(C)c1cc(CNC(=O)c2cc(COc3ccccc3)[nH]n2)[nH]n1	8.28%
COc1ccc2c(c1)OCC(Cc1ccc(CN)cn1)C2 (configuration not stated)	-1.84%
CC(=O)NCCCC(=O)N1CCC(Sc2cccc(C)c2)CC1	2.06%
Cn1cc(C(=O)N2CCCCC2CCc2ccccc2)cn1 (configuration not stated)	-7.45%
O=C(c1ccc(C2CCCO2)s1)N1Cc2ccccc2C1 (configuration not stated)	-13.4%
CC(C)c1cc(CSCCC(=O)O)no1	-7.52%
O=C(CSc1nccc(-c2ccc3c(c2)OCO3)n1)N1CCOCC1	-8.3%
Cc1cn(Cc2ccc(F)cc2)nc1N	-8.99%
Cc1oc(C(=O)O)cc1S(=O)(=O)Nc1cccc(Cl)c1F	-5.99%

Compound	cytotoxicity at 10 µM
O=C(Cc1ccc2c(c1)CCC2)N1CCN(c2cnccn2)CC1	-2.18%
Cc1ccc(NC2CCN(C(=O)c3nccc4ccccc34)CC2)nn1	-13.5%
CCn1ccnc1CN1CCCN(C(=O)COC2CCCC2)CC1	-6.58%
O=C(Cc1csc(-c2ccco2)n1)N1CCN(c2ccccc2O)CC1	-10.7%
COc1ccnc(N2CCN(C(=O)Cc3ccn(C(C)C)n3)CC2)n1	-16.2%
CCc1nnc(CN2CCCN(C(=O)c3ccccn3)CC2)o1	-5.56%
CCOC(CC)C(=O)NCc1cccc(N2CCCCC2=O)c1 (configuration not stated)	5.12%
CCN(C)S(=O)(=O)N(CC)Cc1ccc2c(c1)OCO2	-6.62%
Cc1ccc2c(c1)C(NC(C)C)CC21CCNCC1 (configuration not stated)	-10.6%
O=C(c1ccc2ccccc2n1)N1CCC2(CCN2c2ncccn2)C1 (configuration not stated)	-114%
c1c(CN2CCCC2)nc2n1CCN(CC1CC1)C2	-136%
COCCN1CCC2(CCC(=O)N2Cc2csc(C)n2)CC1	2.22%
CCN1CC[C@@]2(C(=O)N3CCCC3)CCN(S(C)(=O)=O)CC[C@@H]12	-0.537%
CN(C)CCO[C@H]1CN(Cc2cccc(C#N)c2)[C@@H]2COC[C@H]12	-12.7%
O=C(N1CCCO1)[C@@]12CCO[C@@H]1CCN(Cc1ccc(F)cc1)C2	-6.1%
CSc1ccc(CNC2CCCc3c2cnn3C)cc1 (configuration not stated)	0.684%
CS(=O)(=O)N[C@H]1CCO[C@]2(CCN(CC3CCOCC3)C2)C1	-122%
O=C([C@H]1CC[C@@H]2[C@@H](CCN2Cc2ccsc2)O1)N1CCOCC1	1.3%
CN1C[C@H]2CC[C@@H](CC1=O)N2C(=O)c1ccc(-c2ccccc2)[nH]c1=O	5.91%
CCOc1ccc(C2c3c(N)nc(SC)nc3N=C3COC(=O)C32)cc1 (configuration not stated)	30%
